Experimental data from ChEMBL document CHEMBL5046274, “Identification and Optimization of Novel Small-Molecule Cas9 Inhibitors by Cell-Based High-Throughput Screening” (J Med Chem, 2022).
Active and inactive are the calls of the source. The calls are words filed in the database; no cut-off is given here.

Legend:
[1] = Inhibition of Streptococcus pyogenes Cas9 by Cas9 cleavage assay
Method in brief: (§1)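 Recombinant SpyCas9 (5 nM) preincubated with compound in DMSO (final 5% v/v) for 15 min at 37 °C in PBS + 10 mM MgCl2 + 0.02% Triton X-100. Then 6 nM preformed crRNA/tracrRNA gRNA for 5 min, then 1 nM PCR-amplified target DNA for 30 min. Quenched with proteinase K, run on a 1% agarose gel, bands quantified by densitometry. Run in triplicate; IC50 from a four-parameter logistic fit.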

Streptococcus pyogenes [2] = test: Inhibition of Streptococcus pyogenes Cas9 at 500 microM by Cas9 cleavage assay; method in brief: as §1
Streptococcus pyogenes [3] = test: Inhibition of Streptococcus pyogenes Cas9 assessed as inhibition of Csp9:gRNA complex formation at 200 to 500 uM; conditions: dose 200-500 µM
Streptococcus pyogenes [4] = test: Inhibition of Streptococcus pyogenes Cas9 at 200 microM by Cas9 cleavage assay; method in brief: as §1
Streptococcus pyogenes [5] = test: Binding affinity to Streptococcus pyogenes Cas9 by 1D 1H-NMR-WaterLOGSY spectrum analysis
Method in brief: (§2)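 NMR ligand-binding on apo-SpyCas9 with standard pulse sequences. For WaterLOGSY, bound ligands give signals of opposite (negative) phase to non-binders. Alanine is added to the cocktail at the ligand concentration as a phasing reference.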

Streptococcus pyogenes [6] = test: Inhibition of Streptococcus pyogenes Cas9 assessed as inhibition of Csp9:gRNA complex formation
Streptococcus pyogenes [7] = test: Inhibition of Streptococcus pyogenes Cas9 assessed as inhibition of Csp9:gRNA complex formation at 200 uM by EMSA assay
Method in brief: (§3)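 EMSA in PBS + 10 mM MgCl2 + 0.02% Triton X-100. Compound incubated with 200 nM apo-SpyCas9 for 5 min at 37 °C, then 200 nM Atto550-labelled crRNA/tracrRNA gRNA added for 15 min. Complexes resolved on a 6% TBE gel and visualised by fluorescence.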

Streptococcus pyogenes [8] = test: Binding affinity to Streptococcus pyogenes Cas9 by 1H-19F-(CPMG)-NMR analysis; method in brief: as §2
Streptococcus pyogenes [9] = test: Inhibition of Streptococcus pyogenes apo-Cas9 assessed as inhibition of Csp9:gRNA complex formation at 10 to 200 uM by EMSA assay; conditions: dose 10-200 µM; method in brief: as §3

With `Cc1cc(NS(=O)(=O)c2ccc(-c3ccccc3)cc2)no1` the IC50 [1] was 189 µM.

For `Cc1cc(NS(=O)(=O)c2cccc(-c3ccc(Cl)c(Cl)c3)c2)no1`, the IC50 [1] was 14 µM.

`Cc1cc(NS(=O)(=O)c2cccc(-c3ccccc3)c2)no1` showed an IC50 [1] of 129 µM.

For `Cc1cc(NS(=O)(=O)c2cc(-c3nc(C)c(C(=O)N4CCC(C)CC4)s3)n(C)c2C)no1`, the Activity (Streptococcus pyogenes [2]) was “Active”, the IC50 [1] was 246 µM and the inhibition (Streptococcus pyogenes [3]) was “Active”.

Molecule `Cc1cc(NS(=O)(=O)c2ccc(-c3cccc(C(=O)N4CCC(C)CC4)c3)cc2)no1` has an IC50 [1] of 223 µM.

With `Oc1c(C(c2ccccn2)N2CCC(Cc3ccccc3)CC2)cc(Cl)c2cccnc12` (configuration not stated) the Activity (Streptococcus pyogenes [2]) was “Active”.

Work on `CC1CCN(C(=O)c2cccc(-c3ccc(C(F)(F)F)cc3)c2)CC1` yielded an IC50 [1] of 28 µM.

Work on `CC1CCN(C(=O)c2cccc(-c3ccccc3)c2)CC1` yielded an IC50 [1] of 28 µM.

With `Cc1ccnc(NS(=O)(=O)c2cc(-c3nc(C)c(C(=O)N4CCC(C)CC4)s3)n(C)c2C)c1` the Activity (Streptococcus pyogenes [4]) was “inactive”.

In the case of `Cc1cc(NS(=O)(=O)c2cc(-c3ccc(Cl)c(Cl)c3)cc(C(F)(F)F)c2)no1`, the Activity (Streptococcus pyogenes [5]) is reported as “Active”, the IC50 [1] is reported as 7.02 µM and the inhibition (Streptococcus pyogenes [6]) is reported as “Active”. For the same molecule, the inhibition (Streptococcus pyogenes [7]) was “Active”, the Activity (Streptococcus pyogenes [8]) was “Active” and the inhibition (Streptococcus pyogenes [9]) was “Active”.
